Key:
Assay type in all cases: functional
[1] = test system: Mus musculus; test: Antitumor activity against L1210 leukemia in mice (Average 7-day weight change) at the dose of 160 mg/kg
Method in brief: (§1)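 Male B6D2F1J mice, groups of five to nine, inoculated ip with 10^5 L1210 cells on day 0. Drug treatment started day 1 on qd×5 or q4d(2,6) schedule. Vehicles: ara-C in sterile water; the n-butyl phosphate ester in 0.05 M pH 7.4 potassium phosphate buffer; others as suspensions in 0.4% Tween 80/0.5% low-density CMC/0.9% benzyl alcohol/0.9% saline. Mice weighed days 1 and 7; 7-day weight change given as g/mouse and %.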

[2] = test system: Mus musculus; test: Antitumor activity against L1210/ara-C leukemia in mice (Percent increase in life span.) at the dose of 80 mg/kg
Method in brief: (§2)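 Same protocol as the L1210 assay, but with 10^5 kinase-deficient L1210/ara-C cells inoculated ip into male B6D2F1J mice (groups of 5–9) on day 0. Treatment begins day 1, qd×5 or q4d(2,6). %ILS = (T/C − 1)×100 using median survival times of treated and control groups. Body weight recorded days 1 and 7.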

[3] = test system: Mus musculus; test: Antitumor activity against L1210 leukemia in mice (Percent increase in life span.) at the dose of 640 mg/kg
Method in brief: (§3)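 Male B6D2F1J mice, groups of 5–9, inoculated ip with 10^5 L1210 cells on day 0. Dosing starts day 1 on a qd×5 or q4d(2,6) schedule. Vehicles are sterile water, pH 7.4 0.05 M potassium phosphate buffer, or 0.4% Tween 80/0.5% CMC/0.9% benzyl alcohol/0.9% saline. %ILS = (T/C − 1)×100 from median survival. Weights taken days 1 and 7.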

[4] = test system: Mus musculus; test: Antitumor activity against L1210 leukemia in mice (Average 7-day weight change (%)) at the dose of 320 mg/kg; method in brief: as §1
[5] = test system: Mus musculus; test: Antitumor activity against L1210/ara-C leukemia in mice (Average 7-day weight change) at the dose of 80 mg/kg
Method in brief: (§4)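 Male B6D2F1J mice, groups of 5–9, inoculated ip with 10^5 L1210/ara-C cells on day 0. Dosing began day 1 on a qd×5 or q4d(2,6) schedule. Ara-C was given in sterile water, the n-butyl phosphate ester in 0.05 M pH 7.4 potassium phosphate buffer, and others as suspensions in 0.4% Tween 80/0.5% CMC/0.9% benzyl alcohol/0.9% saline. Mice were weighed on days 1 and 7; 7-day change given in g and %.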

[6] = test system: Mus musculus; test: Antitumor activity against L1210/ara-C leukemia in mice (Percent increase in life span.) at the dose of 320 mg/kg; method in brief: as §2
[7] = test system: Mus musculus; test: Antitumor activity against L1210 leukemia in mice (Average 7-day weight change (%)) at the dose of 80 mg/kg; method in brief: as §1
[8] = test system: L1210; test: Growth inhibition of cultured L1210 mouse leukemia cells was determined; conditions: read-out: ID50 (the source's name)
Method in brief: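 L1210 mouse leukemia cells in suspension in Eagle's MEM with 15% whole (non-dialyzed, non-heat-inactivated) fetal calf serum, antibiotics and 0.05 mM 2-mercaptoethanol, 37 °C, 5% CO2. Drugs in pH 7.4 phosphate buffer or Me2SO, generally 10^-7 to 10^-3 M. Coulter cell counts at 48 h; ID50 relative to untreated controls from dose–response curves, triplicate.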

[9] = test system: Mus musculus; test: Antitumor activity against L1210/ara-C leukemia in mice (Average 7-day weight change) at the dose of 160 mg/kg
Method in brief: (§5)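 Male B6D2F1J mice (5–9 per group) were given 10^5 L1210/ara-C cells i.p. on day 0, with treatment from day 1 on qd×5 or q4d(2,6). Vehicles were sterile water, pH 7.4 0.05 M phosphate buffer, or a Tween 80/CMC/benzyl alcohol saline suspension. Weights were taken on days 1 and 7; change is expressed in g/mouse and as a percentage.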

[10] = test system: Mus musculus; test: Antitumor activity against L1210 leukemia in mice (Percent increase in life span.) at the dose of 160 mg/kg; method in brief: as §3
[11] = test system: Mus musculus; test: Antitumor activity against L1210 leukemia in mice (Average weight per mouse on day 1.) at the dose of 640 mg/kg
Method in brief: (§6)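 Male B6D2F1J mice (5–9 per group) received 10^5 L1210 cells i.p. on day 0 and drug from day 1, given qd×5 or q4d(2,6). Vehicles were sterile water, 0.05 M potassium phosphate pH 7.4, or 0.4% Tween 80/0.5% CMC/0.9% benzyl alcohol/0.9% saline. Read-out is average body weight per mouse (g) on day 1.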

[12] = test system: Mus musculus; test: Antitumor activity against L1210 leukemia in mice (Average 7-day weight change) at the dose of 80 mg/kg
Method in brief: (§7)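 Male B6D2F1J mice in groups of five to nine were inoculated i.p. with 10^5 L1210 cells on day 0. Dosing began on day 1 on a qd×5 or q4d(2,6) schedule. The vehicle was sterile water, pH 7.4 0.05 M potassium phosphate buffer, or a saline suspension with 0.4% Tween 80, 0.5% CMC and 0.9% benzyl alcohol. Mice were weighed on days 1 and 7; read-out is average weight change per mouse.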

[13] = test system: Mus musculus; test: Antitumor activity against L1210/ara-C leukemia in mice (Average weight per mouse on day 1.) at the dose of 80 mg/kg; method in brief: as §4
[14] = test system: B16; test: Growth inhibition of B16 mouse melanoma cells in culture was determined; conditions: read-out: ID50 (the source's name)
Method in brief: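 B16 mouse melanoma monolayers in McCoy's 5A with 10% whole fetal calf serum, streptomycin and penicillin, 37 °C, 5% CO2. Drugs were dissolved in 0.05 M pH 7.4 potassium phosphate buffer or Me2SO and dosed at regularly spaced concentrations, generally 10^-7 to 10^-3 M. Cells were counted after 48 h; ID50 versus untreated controls was read from dose–response curves, triplicate.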

[15] = test system: Mus musculus; test: Antitumor activity against L1210/ara-C leukemia in mice (Average 7-day weight change (%)) at the dose of 640 mg/kg; method in brief: as §5
[16] = test system: Mus musculus; test: Antitumor activity against L1210 leukemia in mice (Average 7-day weight change) at the dose of 640 mg/kg; method in brief: as §7
[17] = test system: Mus musculus; test: Antitumor activity against L1210/ara-C leukemia in mice (Average weight per mouse on day 1.) at the dose of 640 mg/kg; method in brief: as §4
[18] = test system: Mus musculus; test: Antitumor activity against L1210/ara-C leukemia in mice (Average 7-day weight change (%)) at the dose of 160 mg/kg; method in brief: as §5
[19] = test system: Mus musculus; test: Antitumor activity against L1210 leukemia in mice (Average weight per mouse on day 1.) at the dose of 320 mg/kg; method in brief: as §6
[20] = test system: Mus musculus; test: Antitumor activity against L1210/ara-C leukemia in mice (Percent increase in life span.) at the dose of 160 mg/kg; method in brief: as §2
[21] = test system: Mus musculus; test: Antitumor activity against L1210/ara-C leukemia in mice (Average 7-day weight change (%)) at the dose of 80 mg/kg; method in brief: as §5
[22] = test system: Mus musculus; test: Antitumor activity against L1210 leukemia in mice (Average 7-day weight change (%)) at the dose of 160 mg/kg; method in brief: as §1
[23] = test system: Mus musculus; test: Antitumor activity against L1210/ara-C leukemia in mice (Average 7-day weight change) at the dose of 640 mg/kg; method in brief: as §4
[24] = test system: Mus musculus; test: Antitumor activity against L1210 leukemia in mice (Percent increase in life span.) at the dose of 320 mg/kg; method in brief: as §3
[25] = test system: Mus musculus; test: Antitumor activity against L1210 leukemia in mice (Percent increase in life span.) at the dose of 80 mg/kg; conditions: L1210, dose 80 mg/kg; method in brief: as §3
[26] = test system: Mus musculus; test: Antitumor activity against L1210 leukemia in mice (Average 7-day weight change) at the dose of 320 mg/kg; method in brief: as §1
[27] = test system: Mus musculus; test: Antitumor activity against L1210/ara-C leukemia in mice (Average 7-day weight change) at the dose of 320 mg/kg; method in brief: as §5
[28] = test system: Mus musculus; test: Antitumor activity against L1210 leukemia in mice (Average weight per mouse on day 1.) at the dose of 80 mg/kg; method in brief: as §6
[29] = test system: Mus musculus; test: Antitumor activity against L1210 leukemia in mice (Average 7-day weight change (%)) at the dose of 640 mg/kg; method in brief: as §1
[30] = test system: Mus musculus; test: Antitumor activity against L1210/ara-C leukemia in mice (Percent increase in life span.) at the dose of 640 mg/kg; method in brief: as §2
[31] = test system: Mus musculus; test: Antitumor activity against L1210/ara-C leukemia in mice (Average 7-day weight change (%)) at the dose of 320 mg/kg; method in brief: as §5
[32] = test system: Mus musculus; test: Antitumor activity against L1210 leukemia in mice (Average weight per mouse on day 1.) at the dose of 160 mg/kg; method in brief: as §6
[33] = test system: Mus musculus; test: Antitumor activity against L1210/ara-C leukemia in mice (Average weight per mouse on day 1.) at the dose of 160 mg/kg; method in brief: as §4

Question: Which Weight change [1] does the source give for CCCCOP(=O)(O)OC[C@H]1O[C@@H](n2ccc(N)nc2=O)[C@@H](O)[C@@H]1O here?
Answer: 1 g mouse-1

Question: And the ILS at 80 mg/kg [2]?
Answer: 0%

Question: And the ILS at 640 mg/kg [3]?
Answer: 87%

Question: What about the Weight change [4] of the same compound?
Answer: 3%

Question: And the Weight change [5]?
Answer: 3 g mouse-1

Question: What about the ILS at 320 mg/kg [6] of the same compound?
Answer: 0%

Question: What about the Weight change [7] of the same compound?
Answer: 10%

Question: And the IC50 [8]?
Answer: 7.5 µM

Question: And the Weight change [9]?
Answer: 3.6 g mouse-1

Question: And the ILS at 160 mg/kg [10]?
Answer: 50%

Question: And the Average weight [11]?
Answer: 22.8 g mouse-1

Question: And the Weight change [12]?
Answer: 2.6 g mouse-1

Question: And the Average weight [13]?
Answer: 23.4 g mouse-1

Question: What about the IC50 [14] of the same compound?
Answer: 130 µM

Question: What about the Weight change [15] of the same compound?
Answer: 0%

Question: And the Weight change [16]?
Answer: 0.2 g mouse-1

Question: And the Average weight [17]?
Answer: 22.6 g mouse-1

Question: What about the Weight change [18] of the same compound?
Answer: 16%

Question: And the Average weight [19]?
Answer: 22.4 g mouse-1

Question: And the ILS at 160 mg/kg [20]?
Answer: 0%

Question: And the Weight change [21]?
Answer: 13%

Question: And the Weight change [22]?
Answer: 4%

Question: And the Weight change [23]?
Answer: 0.2 g mouse-1

Question: What about the ILS at 320 mg/kg [24] of the same compound?
Answer: 87%

Question: And the ILS at 80 mg/kg [25]?
Answer: 37%

Question: And the Weight change [26]?
Answer: 0.6 g mouse-1

Question: And the Weight change [27]?
Answer: 1 g mouse-1

Question: What about the Average weight [28] of the same compound?
Answer: 22 g mouse-1

Question: What about the Weight change [29] of the same compound?
Answer: 1%

Question: What about the ILS at 640 mg/kg [30] of the same compound?
Answer: -13%

Question: And the Weight change [31]?
Answer: 5%

Question: What about the Average weight [32] of the same compound?
Answer: 23.6 g mouse-1

Question: And the Average weight [33]?
Answer: 22.2 g mouse-1

From ChEMBL document CHEMBL1122008, “Lipophilic 5'-(alkyl phosphate) esters of 1-beta-D-arabinofuranosylcytosine and its N4-acyl and 2,2'-anhydro-3'-O-acyl derivatives as potential prodrugs” (1982)
